How the values were obtained:
[1] = molecular target: T1, Sodium-dependent serotonin transporter (Rattus norvegicus, UniProt P31652); experiment: Inhibition of high affinity 5-HT uptake at concentration of 1 uM; type: functional
Rattus norvegicus [2] = organism: Rattus norvegicus; experiment: Michaelis-Menten constant was reported for high affinity transport of choline; type: functional
How it was run: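 Rat forebrain crude synaptosome aliquots (0.27–0.3 mg protein) were equilibrated at 30 °C. [3H]choline was added at 10 nM to 10 μM and uptake run 3 min, within the linear range. Parallel 0 °C incubations corrected for nonspecific binding and diffusion. Reactions were stopped by ice cooling, centrifuged at 800g, and the pellets washed with ice-cold KRB.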

Rattus norvegicus [3] = organism: Rattus norvegicus; experiment: (§1) Inhibition of high affinity dopamine uptake at concentration of 1 uM; type: functional
[4] = molecular target: T1, Sodium-dependent serotonin transporter; experiment: Inhibition constant of high-affinity 5-HT uptake
How it was run: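 Rat forebrain crude synaptosomes took up [3H]serotonin (0.727 Ci/mmol) for 3 min at 30 °C, with and without inhibitor, as for the choline assay. IC50 came from nonlinear regression or Hill plots over 5–10 inhibitor concentrations. Ki was derived with Cheng-Prusoff, using the serotonin transport Km measured over 10 nM to […] substrate.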

[5] = molecular target: T2, Sodium-dependent dopamine transporter (Rattus norvegicus, UniProt P23977); experiment: as §1; type: functional
[6] = molecular target: T2, Sodium-dependent dopamine transporter; experiment: Inhibition constant of high-affinity dopamine uptake
How it was run: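 Crude synaptosomes from adult male Long-Evans rat forebrain (Gray–Whittaker method) were incubated with [3H]dopamine (0.72 Ci/mmol) for 3 min at 30 °C alongside 0 °C blanks, with inhibitor at 5–10 concentrations between 10 µM and 10 mM. Uptake was stopped on ice and pellets were washed in KRB. IC50 came from regression or Hill plots, and Ki from Cheng–Prusoff using dopamine Km 1.4 µM.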

[7] = substrate: C[N+](C)(C)CC(O)c1ccc(O)c(O)c1
[8] = substrate: C[N+](C)(C)CC(O)c1ccc(O)c(O)c1; remark: listed apart in the source
[9] = substrate: C[N+](C)(C)CC(O)c1ccc(O)c(O)c1; remark: listed apart in the source
[10] = substrate: C[N+](C)(C)CC(O)c1ccc(O)c(O)c1; remark: listed apart in the source
[11] = substrate: C[N+](C)(C)CC(O)c1ccc(O)c(O)c1; remark: listed apart in the source
[12] = substrate: C[N+](C)(C)CC(O)c1ccc(O)c(O)c1; remark: listed apart in the source

## C[N+](C)(C)c1cccc(O)c1O
[1]
  IC50: 213 µM
Rattus norvegicus [2]
  Km: 1000 µM
Rattus norvegicus [3]
  IC50: 196 µM
[4]
  Ki: 90 µM

## C[N+](C)(C)CC(O)c1ccc(O)c(O)c1 (centres undefined) [CATECHOLINE]
[1]
  IC50: 3600 µM
[5]
  IC50: 949 µM
[4]
  Ki: 390 µM
[6]
  Ki: 530 µM

B1: Sodium-dependent serotonin transporter (Rattus norvegicus), P31652 (protein)
chain: METTPLNSQKVLSECKDREDCQENGVLQKGVPTTADRAEPSQISNGYSAVPSTSAGDEASHSIPAATTTLVAEIRQGERETWGKKMDFLLSVIGYAVDLGNIWRFPYICYQNGGGAFLLPYTIMAIFGGIPLFYMELALGQYHRNGCISIWRKICPIFKGIGYAICIIAFYIASYYNTIIAWALYYLISSLTDRLPWTSCTNSWNTGNCTNYFAQDNITWTLHSTSPAEEFYLRHVLQIHQSKGLQDLGTISWQLTLCIVLIFTVIYFSIWKGVKTSGKVVWVTATFPYIVLSVLLVRGATLPGAWRGVVFYLKPNWQKLLETGVWVDAAAQIFFSLGPGFGVLLAFASYNKFNNNCYQDALVTSVVNCMTSFVSGFVIFTVLGYMAEMRNEDVSEVAKDAGPSLLFITYAEAIANMPASTFFAIIFFLMLITLGLDSTFAGLEGVITAVLDEFPHIWAKRREWFVLIVVITCVLGSLLTLTSGGAYVVTLLEEYATGPAVLTVALIEAVAVSWFYGITQFCSDVKEMLGFSPGWFWRICWVAISPLFLLFIICSFLMSPPQLRLFQYNYPHWSIVLGYCIGMSSVICIPTYIIYRLISTPGTLKERIIKSITPETPTEIPCGDIRMNAV
[7]
  Km: 150 µM
[8]
  Vmax (pM min-1 mg-1): 23

B2: Sodium-dependent dopamine transporter (Rattus norvegicus), P23977 (protein)
chain: MSKSKCSVGPMSSVVAPAKESNAVGPREVELILVKEQNGVQLTNSTLINPPQTPVEAQERETWSKKIDFLLSVIGFAVDLANVWRFPYLCYKNGGGAFLVPYLLFMVIAGMPLFYMELALGQFNREGAAGVWKICPVLKGVGFTVILISFYVGFFYNVIIAWALHYFFSSFTMDLPWIHCNNTWNSPNCSDAHASNSSDGLGLNDTFGTTPAAEYFERGVLHLHQSRGIDDLGPPRWQLTACLVLVIVLLYFSLWKGVKTSGKVVWITATMPYVVLTALLLRGVTLPGAMDGIRAYLSVDFYRLCEASVWIDAATQVCFSLGVGFGVLIAFSSYNKFTNNCYRDAIITTSINSLTSFSSGFVVFSFLGYMAQKHNVPIRDVATDGPGLIFIIYPEAIATLPLSSAWAAVFFLMLLTLGIDSAMGGMESVITGLVDEFQLLHRHRELFTLGIVLATFLLSLFCVTNGGIYVFTLLDHFAAGTSILFGVLIEAIGVAWFYGVQQFSDDIKQMTGQRPNLYWRLCWKLVSPCFLLYVVVVSIVTFRPPHYGAYIFPDWANALGWIIATSSMAMVPIYATYKFCSLPGSFREKLAYAITPEKDHQLVDRGEVRQFTLRHWLLL
[9]
  Vmax (pM min-1 mg-1): 53
[10]
  Km: 1400 µM

B3: Sodium- and chloride-dependent creatine transporter 1 (Rattus norvegicus), P28570 (protein)
chain: MAKKSAENGIYSVSGDEKKGPLIVSGPDGAPSKGDGPAGLGAPSSRLAVPPRETWTRQMDFIMSCVGFAVGLGNVWRFPYLCYKNGGGVFLIPYVLIALVGGIPIFFLEISLGQFMKAGSINVWNICPLFKGLGYASMVIVFYCNTYYIMVLAWGFYYLVKSFTTTLPWATCGHTWNTPDCVEIFRHEDCANASLANLTCDQLADRRSPVIEFWENKVLRLSTGLEVPGALNWEVTLCLLACWVLVYFCVWKGVKSTGKIVYFTATFPYVVLVVLLVRGVLLPGALDGIIYYLKPDWSKLGSPQVWIDAGTQIFFSYAIGLGALTALGSYNRFNNNCYKDAIILALINSGTSFFAGFVVFSILGFMATEQGVHISKVAESGPGLAFIAYPRAVTLMPVAPLWAALFFFMLLLLGLDSQFVGVEGFITGLLDLLPASYYFRFQREISVALCCALCFVIDLSMVTDGGMYVFQLFDYYSASGTTLLWQAFWECVVVAWVYGADRFMDDIACMIGYRPCPWMKWCWSFFTPLVCMGIFIFNVVYYKPLVYNNTYVYPWWGEAMGWAFALSSMLCVPLHLLGCLLRAKGTMAERWQHLTQPIWGLHHLEYRAQDADVRGLTTLTPVSESSKVVVVESVM
[11]
  Km: 2040 µM
[12]
  Vmax (pM min-1 mg-1): 22

Reference: ChEMBL document CHEMBL1126723, “Inhibition and inactivation of presynaptic cholinergic markers using redox-reactive choline analogs” (J Med Chem, 1993)
